Experimental findings from ChEMBL document CHEMBL1122934, “Angiotensin-converting enzyme inhibitors. New orally active antihypertensive (mercaptoalkanoyl)- and [(acylthio)alkanoyl]glycine derivatives” (J Med Chem, 1985) are described below.

Structures are written as SMILES.

Usually IC50 stands for the point on the concentration scale where inhibition reaches its midpoint. Low readings indicate greater potency, high ones weaker potency.

The target of experiment [1] is T1, Angiotensin-converting enzyme (Rattus norvegicus) (UniProt P47820).
T1 sequence (whole entry): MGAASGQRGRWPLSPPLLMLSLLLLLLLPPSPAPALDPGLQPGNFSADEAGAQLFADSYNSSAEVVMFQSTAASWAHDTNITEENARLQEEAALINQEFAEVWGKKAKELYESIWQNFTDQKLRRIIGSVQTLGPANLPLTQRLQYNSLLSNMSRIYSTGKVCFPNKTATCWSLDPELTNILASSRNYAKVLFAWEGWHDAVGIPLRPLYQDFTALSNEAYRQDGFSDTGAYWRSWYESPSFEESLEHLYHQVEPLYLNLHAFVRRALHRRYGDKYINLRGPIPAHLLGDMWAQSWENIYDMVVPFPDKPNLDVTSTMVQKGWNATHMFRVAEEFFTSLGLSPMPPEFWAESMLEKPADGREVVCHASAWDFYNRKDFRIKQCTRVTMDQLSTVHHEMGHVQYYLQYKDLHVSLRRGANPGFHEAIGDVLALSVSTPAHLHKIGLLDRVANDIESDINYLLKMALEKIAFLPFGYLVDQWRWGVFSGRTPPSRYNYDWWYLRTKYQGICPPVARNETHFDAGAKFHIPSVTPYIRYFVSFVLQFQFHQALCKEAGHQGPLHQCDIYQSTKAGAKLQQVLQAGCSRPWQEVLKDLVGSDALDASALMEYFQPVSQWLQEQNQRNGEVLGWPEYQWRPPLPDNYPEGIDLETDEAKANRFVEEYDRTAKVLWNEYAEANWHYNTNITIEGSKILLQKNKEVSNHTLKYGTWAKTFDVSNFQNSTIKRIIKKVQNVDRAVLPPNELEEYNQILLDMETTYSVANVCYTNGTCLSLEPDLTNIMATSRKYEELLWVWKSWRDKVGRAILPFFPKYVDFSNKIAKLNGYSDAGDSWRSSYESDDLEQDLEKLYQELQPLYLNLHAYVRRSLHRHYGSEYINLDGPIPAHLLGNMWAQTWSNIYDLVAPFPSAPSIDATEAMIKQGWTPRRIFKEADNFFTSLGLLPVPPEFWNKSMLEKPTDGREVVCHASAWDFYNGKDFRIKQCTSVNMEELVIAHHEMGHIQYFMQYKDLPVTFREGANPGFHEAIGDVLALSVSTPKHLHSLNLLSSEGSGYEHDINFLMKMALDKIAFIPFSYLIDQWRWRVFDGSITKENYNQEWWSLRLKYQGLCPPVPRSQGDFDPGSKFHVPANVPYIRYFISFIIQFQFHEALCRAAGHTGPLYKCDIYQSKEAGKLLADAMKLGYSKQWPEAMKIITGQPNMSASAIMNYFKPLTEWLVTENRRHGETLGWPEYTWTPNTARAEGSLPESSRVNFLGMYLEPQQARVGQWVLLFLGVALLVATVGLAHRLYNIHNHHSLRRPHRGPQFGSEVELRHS
Kind of experiment: Peroral dose required to inhibit angiotensin I induced vasopressor response in normotensive conscious rats. Format: functional. An outline of the steps:
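Male normotensive rats with aortic and vena caval catheters, used ≥6 days later while restrained; angiotensins I and II 0.25 μg/kg iv every 10 min. One oral inhibitor dose in 0.5% gum tragacanth suspension; angiotensin I repeated every 10 min for ≥2 h. Maximum inhibition as % of initial response; ID50 from dose-response plot.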

The target in experiment [2] is T2, Angiotensin-converting enzyme (Oryctolagus cuniculus, UniProt P12822).
T2 sequence (P12822 whole entry): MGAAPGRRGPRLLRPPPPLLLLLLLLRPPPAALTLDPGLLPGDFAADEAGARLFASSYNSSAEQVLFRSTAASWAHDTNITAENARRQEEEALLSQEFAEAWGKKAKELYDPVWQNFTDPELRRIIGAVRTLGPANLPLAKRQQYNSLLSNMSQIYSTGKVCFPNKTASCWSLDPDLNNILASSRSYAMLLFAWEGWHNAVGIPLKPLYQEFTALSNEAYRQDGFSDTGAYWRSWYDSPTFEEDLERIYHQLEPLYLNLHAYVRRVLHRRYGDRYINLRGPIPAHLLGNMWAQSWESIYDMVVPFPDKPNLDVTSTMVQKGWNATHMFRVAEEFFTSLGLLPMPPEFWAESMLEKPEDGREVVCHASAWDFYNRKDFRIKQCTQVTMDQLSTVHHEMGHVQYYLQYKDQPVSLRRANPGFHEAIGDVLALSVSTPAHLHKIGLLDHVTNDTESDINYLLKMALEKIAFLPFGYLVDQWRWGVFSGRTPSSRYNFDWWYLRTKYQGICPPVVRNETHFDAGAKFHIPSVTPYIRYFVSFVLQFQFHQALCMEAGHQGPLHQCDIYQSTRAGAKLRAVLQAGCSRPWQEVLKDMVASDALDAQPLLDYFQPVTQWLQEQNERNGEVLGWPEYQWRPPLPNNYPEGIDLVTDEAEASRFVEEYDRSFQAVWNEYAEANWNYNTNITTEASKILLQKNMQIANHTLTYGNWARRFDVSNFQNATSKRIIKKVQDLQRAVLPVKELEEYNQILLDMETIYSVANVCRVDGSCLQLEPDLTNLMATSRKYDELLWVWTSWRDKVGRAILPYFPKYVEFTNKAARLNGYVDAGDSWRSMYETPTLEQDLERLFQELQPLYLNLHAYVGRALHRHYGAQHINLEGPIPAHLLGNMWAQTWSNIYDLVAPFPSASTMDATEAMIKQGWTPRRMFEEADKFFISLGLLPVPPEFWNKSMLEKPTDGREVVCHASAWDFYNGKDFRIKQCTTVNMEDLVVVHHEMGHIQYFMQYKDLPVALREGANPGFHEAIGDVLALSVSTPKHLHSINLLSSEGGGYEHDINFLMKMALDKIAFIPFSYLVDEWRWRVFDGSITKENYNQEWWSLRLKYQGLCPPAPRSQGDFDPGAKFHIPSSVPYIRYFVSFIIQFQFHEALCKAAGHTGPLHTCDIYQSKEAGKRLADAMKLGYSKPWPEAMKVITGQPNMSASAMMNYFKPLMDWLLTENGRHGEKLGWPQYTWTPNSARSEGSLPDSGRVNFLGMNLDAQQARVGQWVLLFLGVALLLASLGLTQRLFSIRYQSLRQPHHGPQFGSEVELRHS
Kind of experiment: In vitro inhibitory activity against rabbit lung Angiotensin I converting enzyme at pH 8.3.

For experiment [3], the system named is Canis familiaris. Put plainly: Peroral dose required to inhibit angiotensin I induced vasopressor response in normotensive conscious dogs. Format: functional. The conditions noted are these: Canis lupus familiaris, po; read-out: ID50 (the source's name). An outline of the steps: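 Six conscious normotensive dogs; pressor response to angiotensin I 0.25 μg/kg iv. Inhibitor given orally at 0.01–1 mg/kg, vehicle 0.3 M KH₂PO₄ buffer, weekly intervals in a three-way crossover with vehicle control.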

In turn, `CC(CS)C(=O)N(CC(=O)O)C1CCCCCC1` (stereo not drawn) came in with an ID50 in experiment [1] of 0.05 mg/kg.
For the compound `CC(CS)C(=O)N(CC(=O)O)C1CCCC1` (stereo not drawn), in experiment [1], the ID50 amounted to 0.15 mg/kg.
As to `CC(=O)SCC(C)C(=O)N(CC(=O)O)c1ccccc1` (stereo not drawn), the midpoint of inhibition in experiment [2], the IC50, lay at 300 nM. This compound returned an ID50 in experiment [1] of 0.2 mg/kg.
For `CC(CSC(=O)C(C)(C)C)C(=O)N(CC(=O)O)C1CCCC1` (stereo not drawn), in that order: 3700 nM and 0.15 mg/kg.
Turning to `CC(=O)SCC(C)C(=O)N(CC(=O)O)C1CCCCCC1` (stereo not drawn), in experiment [1], the ID50 worked out at 0.06 mg/kg.
As for `CC(CS)C(=O)N(CC(=O)O)C1CC1` (stereo not drawn), inhibition in experiment [2] was half-maximal at 30 nM (IC50). This compound registered an ID50 in experiment [1] of 0.3 mg/kg.
Take `CC(CS)C(=O)N(CC(=O)O)C1Cc2ccccc2C1` (stereo not drawn): the ID50 in experiment [1] was 0.15 mg/kg.
For `CC(=O)SCC(C)C(=O)N(CC(=O)O)C1CC1` (stereo not drawn), it took 540 nM to reach half-maximal inhibition in experiment [2] (IC50). Besides, in experiment [1], the ID50 was 0.2 mg/kg.
For `CC(=O)SCC(C)C(=O)N(CC(=O)O)c1ccc2c(c1)CCC2` (stereo not drawn), in that order: 48 nM and 1.5 mg/kg.
For the compound `CC(CS)C(=O)N(CC(=O)O)C1CCCCC1` (stereo not drawn), in experiment [1], the ID50 amounted to 0.1 mg/kg.
`CC(=O)SCC(C)C(=O)N(CC(=O)O)C1CCCC1` (stereo not drawn) displayed a concentration for half-maximal inhibition (IC50) in experiment [2] of 82 nM. The ID50 in experiment [1] came to 0.15 mg/kg.
The corresponding values for `CSCCCN(CC(=O)O)C(=O)C(C)CSC(C)=O` (stereo not drawn) are 900 nM and 1.5 mg/kg.
In experiment [2], `CC(CS)C(=O)N(CC(=O)O)C1CCC1` (stereo not drawn) yielded an IC50 of 18 nM. The compound further displayed an ID50 in experiment [1] of 0.3 mg/kg.
For `CC(CSC(=O)CC(C)(C)C)C(=O)N(CC(=O)O)C1CCCC1` (stereo not drawn), in that order: 15000 nM and 1.2 mg/kg.
The corresponding values for `CC(CS)C(=O)N(CC(=O)O)C1CC2CCC1C2` (stereo not drawn) are 32 nM and 0.1 mg/kg.
As for `C[C@H](CS)C(=O)N1CCC[C@H]1C(=O)O` [CAPTOPRIL], the ED50 in experiment [3] was 0.057 mg/kg.
`CC(=O)SCC(C)C(=O)N(CC(=O)O)C1CC2CCC1C2` (stereo in doubt; 30) displayed an ID50 in experiment [1] of 0.06 mg/kg.
In turn, `CC(=O)SCC(C)C(=O)N(CC(=O)O)c1ccc(C)cc1` (stereo not drawn) returned a 50% inhibitory concentration (IC50) in experiment [2] of 130 nM. This compound also displayed an ID50 in experiment [1] of 0.15 mg/kg.
As for `CC(=O)SCC(C)C(=O)N(CC(=O)O)c1cccc(C)c1` (stereo not drawn), in experiment [2], the IC50 came to 75 nM. Moreover, in experiment [1], the ID50 was 0.15 mg/kg.
`C[C@@H](CSC(=O)C(C)(C)C)C(=O)N(CC(=O)O)C1CCCC1` gave an IC50 in experiment [2] of over 100000 nM. The compound also returned an ID50 in experiment [1] of 25 mg/kg.
For the compound `CCOC(=O)[C@H](CCc1ccccc1)N[C@@H](C)C(=O)N1CCC[C@H]1C(=O)O`, the ED50 in experiment [3] worked out at 0.1 mg/kg. The ID50 in experiment [1] was 0.08 mg/kg.
Take `C[C@H](CSC(=O)C(C)(C)C)C(=O)N(CC(=O)O)C1CCCC1` [PIVOPRIL]: the 50% inhibitory concentration (IC50) in experiment [2] was found to be 3600 nM. In addition, the ED50 in experiment [3] was 0.17 mg/kg. The ID50 in experiment [1] was 0.058 mg/kg.
